Assay results published in ChEMBL document CHEMBL1132620, “Piperazine imidazo[1,5-a]quinoxaline ureas as high-affinity GABAA ligands of dual functionality” (J Med Chem, 1999).
pKi: −log10 of the molar value. Calls of active or inactive are those of the source. No cut-off for these calls is given here.

Legend:
Rattus norvegicus [1] = assay: In vivo efficacy evaluated for ability to antagonize metrazole induced clonic convulsions in rat after ip injection; type: functional
[2] = biological target: T1, GABA-A receptor; alpha-1/beta-2/gamma-2 (Homo sapiens) (UniProt P14867+P47870+P18507); assay: (§1) In vitro GABA-mediated chloride current in A293 cells expressing GABA-A benzodiazepine receptor alpha-1-beta-2-gamma-2 subunits at 5 uM; type: functional, cell-based; details: HEK293
Mus musculus [3] = species: Mus musculus; assay: Ability to antagonize the muscle relaxation effect in mice caused by a benzodiazepine full agonist, triazolam.; type: functional
Method in brief: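 Muscle relaxation induced by triazolam; test compound and triazolam given separately, traction scored 30 min after dosing; ED50 for blocking the relaxant effect.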

Rattus norvegicus [4] = assay: Mean number of shocks produced by the compound in rats at a dose of 0 mg/kg was determined by vogel's punished licking assay; type: functional
Method in brief: (§2)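 Vogel punished licking test in rats; number of shocks accepted recorded per dose group (n 6–10); each dose compared with the 0 mg/kg group of the same experiment by Wilcoxon rank sum test.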

Rattus norvegicus [5] = assay: Mean number of shocks produced by CDPZ in rats at a dose of 12 mg/kg was determined by vogel's punished licking assay; type: functional; method in brief: as §2
[6] = biological target: T2, GABA-A receptor; anion channel (Rattus norvegicus) (UniProt O09028+P15431+P18506+P18508+P19969+P20236+P23574+P23576+P28471+P28473+P30191+P62813+P63079+P63138+Q91ZM7+Q9ES14); assay: Shift in [35S]TBPS binding to GABA-A Benzodiazepine receptor of rat brain membrane
[7] = biological target: T1, GABA-A receptor; alpha-1/beta-2/gamma-2 (Homo sapiens); assay: as §1; type: functional, cell-based; details: HEK293; remark: listed apart in the source
Rattus norvegicus [8] = assay: Mean number of shocks produced by the compound in rats at a dose of 10 mg/kg was determined by vogel's punished licking assay; type: functional; method in brief: as §2
Rattus norvegicus [9] = assay: Mean number of shocks produced by the compound in rats at a dose of 1 mg/kg was determined by vogel's punished licking assay; type: functional; method in brief: as §2
[10] = biological target: T2, GABA-A receptor; anion channel (Rattus norvegicus); assay: (§3) Displacement of [3H]flunitrazepam from GABA-A benzodiazepine receptor of rat cortical membranes; type: cell membranes; parameters: concentration or dose not given beside the values; details: Membrane, concentration not given here
Method in brief: (§4)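 Rat membranes incubated 60 min at 4 °C with [3H]flunitrazepam, 50 µg membrane protein and graded test drug in 200 µL containing NaCl, 10 mM Hepes/Tris pH 7.4 and 1 mM MgCl2; bound ligand separated by rapid filtration on GF/B; mean affinity, SE ≤10% of mean.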

Rattus norvegicus [11] = assay: Mean number of shocks produced by the compound in rats at a dose of 0.3 mg/kg was determined by vogel's punished licking assay; type: functional; method in brief: as §2
Mus musculus [12] = assay: In vivo efficacy is evaluated by percent control of cerebellar GMP levels in (drug+stress) treated mice/mice under stress; type: functional; parameters: concentration or dose not given beside the values
Method in brief: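 Male CF-1 mice given drug orally in vehicle 122 before electric footshock stress, controls given vehicle (1 mL/100 g); killed 30 min after treatment; cerebellum homogenized in 1% perchloric acid, iced 30 min, boiled 5 min, spun 17000g 20 min; supernatant cGMP by radioimmunoassay, expressed as % of stress control.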

Rattus norvegicus [13] = assay: Mean number of shocks produced by the compound in rats at a dose of 3 mg/kg was determined by vogel's punished licking assay; type: functional; method in brief: as §2
Mus musculus [14] = assay: In vivo acute electroshock physical dependence activity in mice; Not active.; type: functional, organism-based
[15] = biological target: GABA-A receptor; anion channel; assay: as §3; type: cell membranes, Membrane; method in brief: as §4
[16] = Total plasma clearance Clp was determined for the compound after iv dose of 5.06 mg/kg in rats; type: ADME, organism-based; parameters: dose 5.06 mg/kg, route intravenous; details: rat, read-out: Clp (converted)
[17] = Oral bioavailability at a dose of 5.01 mg/kg in rats; type: ADME, organism-based; details: rat, in vivo
[18] = Half-life after iv dose of 5.06 mg/kg in rats; type: ADME, organism-based; parameters: dose 5.06 mg/kg, route intravenous; details: rat, in vivo
[19] = Area under curve was determined for the compound after iv dose of 5.06 in rats; type: ADME, organism-based; details: rat, in vivo
[20] = Half-life after po dose of 5.01 mg/kg in rats; type: ADME, organism-based; parameters: dose 5.01 mg/kg, route oral; details: rat, in vivo
[21] = Maximum serum concentration was determined for the compound after po dose of 5.01 mg/kg in rats; type: ADME, organism-based; parameters: dose 5.01 mg/kg, route oral; details: rat
[22] = Area under curve was determined for the compound after po dose of 5.01 mg/kg in rats; type: ADME, organism-based; parameters: dose 5.01 mg/kg, route oral; details: rat, in vivo
[23] = Time at which Cmax was reached was determined for the compound after po dose of 5.01 mg/kg in rats; type: ADME, organism-based; parameters: dose 5.01 mg/kg, route oral; details: rat, in vivo
Method in brief: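 Male Sprague–Dawley rats dosed orally with compound in a solution formulation, n = 3–4 per compound; serum drug concentrations measured over time, lower limit of quantitation 50 ng/mL. Tmax reported as the range of observed values across animals.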

Mus musculus [24] = assay: In vivo acute electroshock physical dependence activity in mice; Inactive; type: functional, organism-based
[25] = biological target: T2, GABA-A receptor; anion channel (Rattus norvegicus); assay: Inhibition of [35S]TBPS binding to GABA-A Benzodiazepine receptor of rat brain membranes; type: cell membranes; details: Membrane
Mus musculus [26] = assay: In vivo acute electroshock physical dependence activity in mice; Active; type: functional, organism-based
Mus musculus [27] = species: Mus musculus; assay: Compound was evaluated for their ability to antagonize the muscle relaxation effects of benzodiazepine full agonist, triazolam.
Mus musculus [28] = assay: In vivo efficacy was evaluated for their ability to antagonize metrazole induced clonic convulsants in rat after ip injection.
Mus musculus [29] = assay: In vivo efficacy is evaluated by percent control of cerebellar GMP content in CF1 mice and result is expressed as crebrellar GMP levels in (drug+stress) treated mice and mice under stress.; type: functional
Method in brief: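 Male CF-1 mice dosed orally in vehicle 122 (controls get vehicle, 1 mL/100 g), then given electric footshock stress. Killed 30 min after dosing. Cerebellum homogenized in 10 volumes of 1% perchloric acid, kept 30 min on ice, boiled 5 min, spun 17000g for 20 min. cGMP measured by radioimmunoassay. Expressed as % of the (drug + stress)/stress response versus vehicle-shock controls.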

Structure (SMILES) | ED50 (Rattus norvegicus [1]) [mg/kg] | Change in Cl- current [2] | ED50 (Mus musculus [3]) [mg/kg] | Mean no. of shocks (Rattus norvegicus [4]) | Mean no. of shocks (Rattus norvegicus [5]) | Shift [6] | Change in Cl- current [7] | Mean no. of shocks (Rattus norvegicus [8]) | Mean no. of shocks (Rattus norvegicus [9]) | inhibition [10] [%] | Mean no. of shocks (Rattus norvegicus [11]) | Control (Mus musculus [12]) [%] | Mean no. of shocks (Rattus norvegicus [13]) | pKi [15] | further results
CC(C)N1[C@H](C)CN(C(=O)N2Cc3c(C(=O)OC(C)(C)C)ncn3-c3ccc(Cl)cc32)C[C@@H]1C | 35.3 | 0.9 | > 30 | 6.6 | 26 | -0.97 | -0.32 | <3.4 | 5.3 | 85 | 6.3 | 52 | 5 | 8.29 | Acute electroshock activity (Mus musculus [14]): inactive
C[C@H]1CN(C(=O)N2Cc3c(C(=O)OC(C)(C)C)ncn3-c3ccc(Cl)cc32)C[C@H](C)N1 | 7.4 | 1.05 | > 30 | 3.3 | 14.8 | 0.37 | 0.4 | 8.8 | 5.2 | 45 | 3.9 | 69 | 5.6 | 7.78 | clearance [16]: 17.8 mL/min/kg; bioavailability [17]: 54%; half-life [18]: 1.5 h; AUC [19]: 5010 ng·h/mL; half-life [20]: 2.4 h; Cmax [21]: 660 ng/mL; AUC [22]: 2620 ng·h/mL; Tmax [23]: 0.25 h; Acute electroshock activity (Mus musculus [24]): inactive
CC(C)(C)OC(=O)c1ncn2c1CN(C(=O)N1CCN(C(C)(C)C)CC1)c1cc(Cl)ccc1-2 | 50 | – | > 30 | – | – | – | 0.12 | – | – | 62 | – | – | – | 7.68 | Shift [25]: -0.03; Acute electroshock activity (Mus musculus [26]): Active
CN1C(=O)CN=C(c2ccccc2)c2cc(Cl)ccc21 [DIAZEPAM] | – | – | – | – | – | – | – | – | – | – | – | – | – | – | ED50 (Mus musculus [27]): > 30 mg/kg; ED50 (Mus musculus [28]): 0.5 mg/kg; Control (Mus musculus [29]): 0.44%
